Here are results for 96 compounds from ChEMBL document CHEMBL4513216, “Probing the Open Global Health Chemical Diversity Library for Multistage-Active Starting Points for Next-Generation Antimalarials” (ACS Infect Dis, 2020).

Each structure is given as a SMILES string.

A short description of the series: Toxicity liver stage against HepG2, at 10uM. The class given is cell-based. More on the design: test concentration 10 uM, cell line HepG2-A16-CD81EGFP. The following applies: human, HepG2-A16-CD81EGFP cells; read-out: INHIBITION
In outline:
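Uninfected HepG2-A16-CD81EGFP cells, 3 × 10^3 per well, 1536-well, plated on prespotted compound at 10 μM final, parasite-free screening media added to match infected plates; puromycin 10 μM positive, DMSO 0.5% negative; run in parallel with 48 h PbLuc assay at 37 °C, 5% CO2; viability by CellTiter-Glo luminescence, normalized to controls.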
As to `O=C(CCC(=O)Nc1nnc(C2CCCCC2)s1)NCC1CCCO1` (stereo unspecified), the cytotoxicity at 10 µM is -7.7%.

In the case of `CC1CCCN(Cc2coc(-c3cccc(F)c3)n2)C1` (stereo unspecified), the cytotoxicity at 10 µM is -16.7%.

Take `O[C@@H]1C[C@@H](c2nc(Cc3ccccc3)no2)N(Cc2ccc(F)cc2)C1`: the cytotoxicity at 10 µM amounted to 0.296%.

As to `Cc1ccc(CNC2(Cc3cc(-c4cccc(O)c4)on3)COC2)o1`, the cytotoxicity at 10 µM is -0.873%.

As to `O[C@@H]1C[C@@H](c2nc(-c3ccc(F)cc3)no2)N(C2CCOCC2)C1`, the cytotoxicity at 10 µM is 4.51%.

As to `CN1Cc2ccccc2N(CC(O)C(F)(F)F)CCC1=O` (stereo unspecified), the cytotoxicity at 10 µM came out at 0.905%.

For the compound `Cc1ccc(CN2C[C@H]3C[C@H](C(=O)NCC4CC4)N(C)[C@H]3C2)o1`, the cytotoxicity at 10 µM was -3.13%.

As to `COC[C@]12COC[C@H]1CN(C(=O)c1ccc(F)cc1C)C2`, the cytotoxicity at 10 µM was -135%.

With `CCn1cc2c(n1)CN(S(=O)(=O)c1ccc(C)cc1)CC2COC` (stereo unspecified), the cytotoxicity at 10 µM was found to be 5.77%.

Take `N#Cc1cccc(N2CCCC3(CN(C(=O)[C@H]4CCCO4)CCO3)C2)c1` (stereo partly specified): the cytotoxicity at 10 µM amounted to 3.53%.

On to `Cc1cccc(CN2CCc3ncnc(Oc4cccnc4)c3CC2)n1`, for which the cytotoxicity at 10 µM was -139%.

Take `O=C(Cc1ccccn1)N1CCn2cc(Cn3cncn3)nc2C1`: the cytotoxicity at 10 µM was -129%.

With `CC(C)(C)NC(=O)COc1ccc(CNCCOc2ccccn2)cc1`, the cytotoxicity at 10 µM was -3.76%.

Turning to `CCOCc1cccc(S(=O)(=O)Nc2ccn(CC)n2)c1`, the cytotoxicity at 10 µM came out at 4.84%.

In the case of `CN(C)C(=O)c1cn[nH]c1C1CCCN1Cc1c[nH]cn1` (stereo unspecified), the cytotoxicity at 10 µM is -3.3%.

For `O=C1CN([C@@H]2CC[C@@H](NS(=O)(=O)c3ccccc3F)[C@H]2O)CCN1`, the cytotoxicity at 10 µM worked out at 1.06%.

With `O=C(c1cnco1)N1CCC(Cc2ccc3ncccc3c2)CC1`, the cytotoxicity at 10 µM is 7.22%.

With `CC1(C(=O)N2CCN(c3ncccn3)CC2)CNCCO1` (stereo unspecified), the cytotoxicity at 10 µM is -0.79%.

Consider `Cc1cc(C(=O)NC(C)Cc2cccc(Cl)c2)n(C)n1` (stereo unspecified), for which the cytotoxicity at 10 µM was found to be 10.9%.

For the compound `CCNC(=O)CN(CC)S(=O)(=O)c1c(Br)cc2[nH]c(=O)oc2c1Cl`, the cytotoxicity at 10 µM stood at 9.69%.

Turning to `CC(C)(C)OC(=O)N[C@H]1CCN(C(=O)c2cc(Cl)c[nH]2)C1`, the cytotoxicity at 10 µM was -2.84%.

For the compound `CC(c1nc(C2CC2)no1)N1CCN(CCn2ccccc2=O)CC1` (stereo unspecified), the cytotoxicity at 10 µM was determined as 25.8%.

For the compound `N#CCSCC(=O)NCC1CCCCC1`, the cytotoxicity at 10 µM turned out to be 8.32%.

With `O=C(NCC1CCS(=O)(=O)C1)c1ccc(NC(=O)c2ccco2)cc1` (stereo unspecified), the cytotoxicity at 10 µM is 3.25%.

Consider `CCS(=O)(=O)CCSc1ccc(Cl)cc1`, for which the cytotoxicity at 10 µM was -1.13%.

Consider `CC(C)(C)OC(=O)NCCC(=O)NCC(O)c1cccc(F)c1` (stereo unspecified), for which the cytotoxicity at 10 µM was -2.48%.

`CC(NC(=O)N1CCC1)c1ccc(S(C)(=O)=O)cc1` (stereo unspecified): the cytotoxicity at 10 µM was -4.22%.

For `O=C(Nc1ccnc(OC2CCOC2)c1)c1cccs1` (stereo unspecified), the cytotoxicity at 10 µM was determined as 5.42%.

As to `Cc1nn(CC(O)CN2CCc3ccccc3C2)c(=O)c2ccccc12` (stereo unspecified), the cytotoxicity at 10 µM came out at 11.1%.

Take `CC(NC(=O)NCc1cscn1)c1ccc(N2CCOCC2)cc1` (stereo unspecified): the cytotoxicity at 10 µM is -0.736%.

As for `NC(=O)C1CCN(C(=O)c2ccccc2OCc2ccncc2)CC1`, the cytotoxicity at 10 µM was 1.02%.

Consider `CN(C)S(=O)(=O)N1CCN(C(=O)c2cc(-c3ccccc3)[nH]n2)CC1`, for which the cytotoxicity at 10 µM is -0.665%.

As for `CS(=O)(=O)NCc1ccc(NC(=O)CC2=CCCCC2)cc1`, the cytotoxicity at 10 µM is -2.48%.

Consider `CN(CC(F)(F)F)C(=O)CNC(=O)N1CCCC(C(F)(F)F)C1` (stereo unspecified), for which the cytotoxicity at 10 µM worked out at 0.601%.

Consider `Cc1nccn1CCCNc1ncccc1C#N`, for which the cytotoxicity at 10 µM was -9.09%.

For `CN(Cc1cnn(C)c1)C(=O)c1ccc(Cl)c(N2CCNC2=O)c1`, the cytotoxicity at 10 µM was -10.8%.

In the case of `Cn1nccc1NC(=O)CN1CCc2sccc2C1`, the cytotoxicity at 10 µM came to 1.09%.

For `O=C(NC1(c2cccc(F)c2)CCOCC1)c1ccoc1`, the cytotoxicity at 10 µM was -9.41%.

For `CC1CCCN(CCNC(=O)c2cncnc2C(C)C)C1` (stereo unspecified), the cytotoxicity at 10 µM is -10.6%.

`COc1ccc(CNC(=O)NCC2CCOC2)c(C(F)(F)F)c1` (stereo unspecified): the cytotoxicity at 10 µM was -8.28%.

Regarding `COC[C@@]12CCC[C@@H]1CN(C(=O)N1CCCC1)C2`, the cytotoxicity at 10 µM came out at 7.9%.

On to `Cc1ccc(N2CCC3(CCCN(C(=O)c4cnccn4)C3)C2)nn1` (stereo unspecified), for which the cytotoxicity at 10 µM is 1.14%.

With `FC(F)(F)c1ccc(-c2cc(NC3CCNCC3)nc3[nH]ccc23)nc1`, the cytotoxicity at 10 µM is -0.608%.

For `Cn1cc(C(=O)N2CCC(c3nccn3Cc3ccncc3)CC2)cn1`, the cytotoxicity at 10 µM was -0.658%.

On to `COc1ccc2nc(CNC(=O)C3CC4(CCNCC4)CN3C)[nH]c2c1` (stereo unspecified), for which the cytotoxicity at 10 µM was determined as 0.488%.

Turning to `Cc1ccc2nc(C)c(C)c(C(=O)N3CCN(c4nccs4)CC3)c2c1`, the cytotoxicity at 10 µM amounted to 3.96%.

As to `CC(C)CCN1CC2(CCN(C3CCCOC3)CC2)OC1=O` (stereo unspecified), the cytotoxicity at 10 µM is 6.31%.

On to `CN(C)c1ccccc1C(=O)N1CCCC(c2ccc(C(=O)O)cc2)C1` (stereo unspecified), for which the cytotoxicity at 10 µM was found to be 16.2%.

For the compound `Cc1cc(C(=O)N2CCC3(CCNCC3)CC2)c2cccc(C)c2n1`, the cytotoxicity at 10 µM was -15.6%.

`CC(C)NC(=O)N1CCC(c2nccn2C(C)C)CC1`: the cytotoxicity at 10 µM was -6.77%.

Regarding `Cc1cnccc1CN1CCN(C)C2(CCC(=O)N(CC3CC3)CC2)C1` (stereo unspecified), the cytotoxicity at 10 µM is -3.51%.

As for `COCCOC1CCN(C(C(=O)O)c2ccc(OC)c(F)c2)CC1` (stereo unspecified), the cytotoxicity at 10 µM stood at 7.42%.

For `Cc1nsc(NC(=O)NC2(CN3CCOCC3)CCCCC2)n1`, the cytotoxicity at 10 µM is -3.82%.

As for `Cc1nc2c(c(NCCc3nc(C)c(Cl)s3)n1)CCNCC2`, the cytotoxicity at 10 µM was -9.28%.

`CCc1cc(NCC(O)CN2CCCC2)ncn1` (stereo unspecified): the cytotoxicity at 10 µM is 6.09%.

`COCC[C@]1(O)CCN(Cc2ccccn2)C[C@H]1C`: the cytotoxicity at 10 µM was -7.72%.

Turning to `O=C(c1cc(-n2cccn2)ccc1Cl)N1CCC(N2CCCC2=O)CC1`, the cytotoxicity at 10 µM is -2.08%.

As to `CCn1ncc(CN2CCCC(C(=O)c3ccc(Cl)cc3)C2)c1C` (stereo unspecified), the cytotoxicity at 10 µM was 0.522%.

`Cc1cc(N2CCC(C(=O)O)(n3ccc(C(C)C)n3)CC2)nc(N)n1`: the cytotoxicity at 10 µM stood at 0.445%.

Consider `Cc1nc2c(C)cccc2cc1C(=O)N1CCC2(CCCNC2)C1` (stereo unspecified), for which the cytotoxicity at 10 µM is -10.3%.

For the compound `COc1ccc(NC2(C(=O)N3CCCn4cncc4C3)CCCC2)cc1`, the cytotoxicity at 10 µM turned out to be 10.2%.

For `O=C(NCc1cccnc1N1CCCC(O)C1)c1ccc2[nH]nnc2c1` (stereo unspecified), the cytotoxicity at 10 µM is 11.4%.

For `Cc1nc(O)cc(CCNC(=O)c2ccccc2N2CCCC2)n1`, the cytotoxicity at 10 µM was determined as 10.4%.

`Cc1ccc(C(=O)NCCC(C)C)cc1NS(C)(=O)=O`: the cytotoxicity at 10 µM was determined as 10.9%.

With `CCc1ccc(CN2CCC(CNS(=O)(=O)C3CC3)C2)nc1` (stereo unspecified), the cytotoxicity at 10 µM was -4.69%.

Regarding `Cc1nc2c(cc1C(=O)Nc1ccccc1Cl)c(=O)n(C)c(=O)n2C`, the cytotoxicity at 10 µM is -5.06%.

As for `CCCc1cc(C(=O)N2C[C@@H](C)[C@](O)(C3CCC3)C2)[nH]n1`, the cytotoxicity at 10 µM was found to be 10.1%.

For `CCCOC1CCCN(C(=O)c2cc(CN(CC)CC)c(CC)o2)C1` (stereo unspecified), the cytotoxicity at 10 µM was 10.1%.

As for `CN(C)c1nc2c(c(N3CCC(O)CC3)n1)CN(CC1CCNC1)CC2` (stereo unspecified), the cytotoxicity at 10 µM is -10.5%.

As for `COCC(O)CNC(=O)c1cnc(-c2ccccc2)nc1O` (stereo unspecified), the cytotoxicity at 10 µM was -10.2%.

Regarding `Cc1ccc(NC(=O)C2=CN=S=N2)cc1`, the cytotoxicity at 10 µM stood at 3.51%.

Regarding `COc1ccc(CN2CCCN(C(=O)C(C)n3ccnc3)CC2)cc1` (stereo unspecified), the cytotoxicity at 10 µM was -14.1%.

As for `CC(C)c1nc(C(=O)NCCn2ccnc2)nn1-c1cccc(F)c1`, the cytotoxicity at 10 µM was -7.64%.

Take `COc1ccc(C)cc1CNCc1ccc(-n2nc(C)cc2C)nc1`: the cytotoxicity at 10 µM was 0.813%.

Regarding `CC(O)CN1CCN(Cc2nnc(C3CC3)o2)CC1` (stereo unspecified), the cytotoxicity at 10 µM was -10%.

For `CC(C)(C)c1cnc(CN2CCCC2Cn2cccn2)o1` (stereo unspecified), the cytotoxicity at 10 µM was -9.6%.

`Cn1c(C2CC2)nc2c1CCN(CCOc1ccc(C#N)cc1)C2`: the cytotoxicity at 10 µM was -9.39%.

For the compound `COC(=O)C(c1cc(F)ccc1F)N(C)C(=O)c1cccnc1O` (stereo unspecified), the cytotoxicity at 10 µM was -0.289%.

On to `CCn1cc(C(=O)NCc2csc(Br)c2)cn1`, for which the cytotoxicity at 10 µM was determined as 4.84%.

Turning to `Cc1oc(C)c(C(=O)N2CCCN(Cc3cscn3)CC2)c1C`, the cytotoxicity at 10 µM is 6.88%.

Regarding `CC(c1nc(C2CC2)no1)N1CCN(Cc2ccsc2)CC1` (stereo unspecified), the cytotoxicity at 10 µM is 0.993%.

For `CCOc1ccc(Br)cc1C1CCCCN1` (stereo unspecified), the cytotoxicity at 10 µM stood at 7.16%.

For the compound `Cn1cnc2c1C(COCc1ccccc1)N(Cc1ccccn1)CC2` (stereo unspecified), the cytotoxicity at 10 µM is 9.82%.

Consider `CCOC1COC2(CCN(Cc3cccnc3OC)CC2)C1` (stereo unspecified), for which the cytotoxicity at 10 µM is -2.47%.

Turning to `CC[C@@H]1N(Cc2ccncc2)CCC[C@]12CCC(=O)N2C`, the cytotoxicity at 10 µM stood at 10.5%.

For `CS(=O)(=O)N1CCOCC2(CCN(C(=O)c3cccnc3)CC2)C1`, the cytotoxicity at 10 µM is -10.1%.

On to `COCC1CC2(CCN(C(=O)c3occc3C)CC2)CN1C(C)C` (stereo unspecified), for which the cytotoxicity at 10 µM was 12%.

On to `CCCN1CCCn2c(nc(CNC(=O)c3ccsc3)cc2=O)C1`, for which the cytotoxicity at 10 µM was 6.89%.

As to `c1coc(CN2CCn3c(COCC4CC4)nnc3C2)c1`, the cytotoxicity at 10 µM worked out at 6.28%.

Turning to `CCc1cnc(N2C[C@H]3CN(Cc4csc(C)n4)C(=O)[C@H]3C2)nc1`, the cytotoxicity at 10 µM is 9.43%.

For `CC(C)CN1CCC(N2CCC(C(=O)N(C)C)CC2)CC1`, the cytotoxicity at 10 µM stood at 16.9%.

As to `CC(C)N1CCO[C@H]2CN(C(=O)Cc3cccs3)C[C@H]21`, the cytotoxicity at 10 µM is 7.07%.

As to `CN(C)CCOCC1CN(Cc2ccoc2)Cc2nnn(C)c21` (stereo unspecified), the cytotoxicity at 10 µM is -1.53%.

For the compound `CNC(=O)CN1CCOCC2(CCCN(Cc3cccnc3)C2)C1` (stereo unspecified), the cytotoxicity at 10 µM is -6.02%.

With `O=C1[C@@H]2CC[C@@H](CN(Cc3ccccc3OC(F)F)C2)N1CC1CC1`, the cytotoxicity at 10 µM is -6.17%.

Consider `CCCn1cc(C(=O)NC2CCC(n3cnnc3)CC2)c(C)n1` (stereo unspecified), for which the cytotoxicity at 10 µM was 0.642%.
